This is an account of results in ChEMBL document CHEMBL3875203, “Small molecule mimics of DFTamP1, a database designed anti-Staphylococcal peptide” (Bioorg Med Chem, 2017).

The test system of data set [1] is Staphylococcus aureus. The data set is described as follows: Antibacterial activity against methicillin-resistant Staphylococcus aureus USA300 after 20 hrs by microdilution method. The data set is classed as functional. To be noted: USA300, 20 h. The essentials:
(§1)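 MIC = lowest concentration with no detectable growth. pH series run at pH 6.8, 7.4 and 8.0. Daptomycin wells carried 2 mM Ca²⁺. Repeated by different investigators on different dates.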
On the technique in general: In broth dilution the organism is exposed to a series of concentrations in liquid medium.

Data set [2] has as its system Staphylococcus aureus. Description: Ratio of MIC for methicillin-resistant Staphylococcus aureus USA300 in presence of 100 mM NaCl to MIC for methicillin-resistant Staphylococcus aureus USA300 in absence of 100 mM NaCl. The data set is classed as functional. The essentials:
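Broth microdilution MIC against S. aureus USA300 in TSB with and without 100 mM NaCl. Inoculum 10⁶ CFU/mL exponential-phase cells, ~20 h at 37°C, OD630 read-out, no-growth endpoint. Ratio of MIC with salt to MIC without salt.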

The nature of data set [3]: Retention time of the compound by HPLC method. The data set is classed as physicochemical.
The test system of data set [4] is Staphylococcus aureus. Description: Antibacterial activity against Staphylococcus aureus USA400 after 20 hrs by microdilution method. Type of data set: functional. The conditions noted are these: USA400, 20 h. The essentials: (§2)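 Incubated ~20 h at 37°C, then read at 630 nm. MIC is the lowest concentration with no detectable growth. Daptomycin assays had 2 mM Ca²⁺ added to the medium. Repeated several times by different investigators.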

Data set [5] deals with Staphylococcus aureus. The data set is described as follows: Antibacterial activity against Staphylococcus aureus USA200 after 20 hrs by microdilution method. The data set is classed as functional. To be noted: USA200, 20 h. The essentials: as §2
Data set [6] deals with Staphylococcus aureus. The data set is described as follows: Inhibition of methicillin-resistant Staphylococcus aureus USA300 preformed biofilms after 24 hrs by XTT assay. The data set is classed as functional. The essentials: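 USA300 biofilms formed for 24 h on polystyrene wells, washed, then treated with compounds for 24 h. Remaining biofilm quantified by XTT reduction (2 h, 37°C, absorbance 450 nm, medium-plus-XTT blank). Compared with untreated control.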
Background: Formazan colour is commonly taken as a measure of viable cells.

Data set [7] deals with Staphylococcus aureus. The data set is described as follows: Inhibition of surface attachment by methicillin-resistant Staphylococcus aureus USA300 assessed as reduction in biofilm formation after 4 hrs by XTT assay. Type of data set: functional.
Data set [8] is described as follows: Hemolytic activity against human RBC after 1 hr. The data set is classed as ADME, cell-based, Erythrocyte. To be noted: human red blood cells. The essentials:
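Human red blood cells were washed three times in normal saline (800 g, 10 min) and made up as a 2% suspension. After centrifugation, supernatant absorbance was read at 545 nm. Lysis was set at 100% for 1% Triton X-100 and 0% for untreated cells; HL50 is the 50% hemolytic concentration.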

Another data set concerns Escherichia coli. The data set is described as follows: Antibacterial activity against Escherichia coli ATCC 25922 after 20 hrs by microdilution method. Type of data set: functional. The conditions noted are these: ATCC 25922, 20 h. An outline of the steps:
as §2

For data set [9], the system named is Staphylococcus aureus. Description: Antibacterial activity against Staphylococcus aureus Newman after 20 hrs by microdilution method. Type of data set: functional. The essentials: as §2
Data set [10] concerns Staphylococcus aureus. The data set is described as follows: Antibacterial activity against methicillin-resistant Staphylococcus aureus USA300 after 20 hrs at pH 6.8 to 8 by microdilution method. Type of data set: functional. The essentials:
as §1

A short description of data set [11]: Therapeutic index, ratio of HC50 for human RBC to MIC for methicillin-resistant Staphylococcus aureus USA300. To be noted: human red blood cells, read-out: TI. An outline of the steps:
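Supernatant hemoglobin read at 545 nm; 1% Triton X-100 = 100% lysis, untreated = 0%. HL50 divided by USA300 MIC gives the selectivity index.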

The subject of a further data set is Klebsiella pneumoniae. Description: Antibacterial activity against Klebsiella pneumoniae ATCC 13883 after 20 hrs by microdilution method. Type of data set: functional. The conditions noted are these: ATCC 13883, 20 h. An outline of the steps: as §2
Another data set relates to Pseudomonas aeruginosa. Description: Antibacterial activity against Pseudomonas aeruginosa PAO1 after 20 hrs by microdilution method. The data set is classed as functional. To be noted: PAO1, 20 h. An outline of the steps: as §2
Data set [12] concerns Staphylococcus aureus. The data set is described as follows: Induction of membrane damage in methicillin-resistant Staphylococcus aureus USA300 measured up to 90 mins by propidium iodide staining based fluorescence spectroscopic analysis.
In data set [13] the test system is Staphylococcus aureus. The data set is described as follows: Antibacterial activity against Staphylococcus aureus Mu50 after 20 hrs by microdilution method. The data set is classed as functional. To be noted: Mu50, 20 h. The essentials:
as §2

Data set [14] deals with Staphylococcus aureus. Description: Antibacterial activity against Staphylococcus aureus UAMS-1 after 20 hrs by microdilution method. Type of data set: functional. To be noted: UAMS-1, 20 h. The essentials:
as §2

Calls of active or inactive are those of the source. The rule behind the calls is not given here.

As for `CCCC(CCC)(c1c[nH]c2cc(C3=NCCN3)ccc12)c1c[nH]c2cc(C3=NCCN3)ccc12.CS(=O)(=O)O.CS(=O)(=O)O`, the minimum inhibitory concentration (MIC) – broadly, the lowest concentration that inhibits growth of the organism – in the data set on Staphylococcus aureus [1] was 1.6 to 3.1 µM; against Staphylococcus aureus [4], 3.1 µM; against Staphylococcus aureus [5] it was less than 1.5 µM; against Escherichia coli, more than 50 µM; against Staphylococcus aureus [9], 3.1 µM; against Klebsiella pneumoniae, more than 50 µM. Moreover, the values for the minimum inhibitory concentration (MIC) in the data set on Pseudomonas aeruginosa, against Staphylococcus aureus [13] and against Staphylococcus aureus [14] were more than 50 µM, 3.1 µM and 12.5 to 25 µM, respectively. In the data set with Staphylococcus aureus [2], the Ratio entry is on record as “<=2”. In [3], this molecule gave a Retention_time of 12.102 min. Moreover, the “inhibition (INH)” value in the data set on Staphylococcus aureus [6] is on record as 50%; in the data set on Staphylococcus aureus [7] it was 40%. In addition, the concentration for 50% haemolysis (HC50) (usually the concentration that lyses half of the red blood cells) at 1 h in data set [8] came out at 150 µM. The result in the data set on Staphylococcus aureus [10] and with Staphylococcus aureus [12] was Active. Besides, in data set [11], the selectivity ratio is 48 to 96.
